In ChEMBL document CHEMBL1140118, “Design, synthesis, and structure-activity relationships of novel insulin receptor tyrosine kinase activators” (J Med Chem, 2008) one finds EC50 data, which are given here for 39 compounds.

The structures appear in SMILES notation.

Insulin receptor, sequence (P15208 28-748 limits assumed): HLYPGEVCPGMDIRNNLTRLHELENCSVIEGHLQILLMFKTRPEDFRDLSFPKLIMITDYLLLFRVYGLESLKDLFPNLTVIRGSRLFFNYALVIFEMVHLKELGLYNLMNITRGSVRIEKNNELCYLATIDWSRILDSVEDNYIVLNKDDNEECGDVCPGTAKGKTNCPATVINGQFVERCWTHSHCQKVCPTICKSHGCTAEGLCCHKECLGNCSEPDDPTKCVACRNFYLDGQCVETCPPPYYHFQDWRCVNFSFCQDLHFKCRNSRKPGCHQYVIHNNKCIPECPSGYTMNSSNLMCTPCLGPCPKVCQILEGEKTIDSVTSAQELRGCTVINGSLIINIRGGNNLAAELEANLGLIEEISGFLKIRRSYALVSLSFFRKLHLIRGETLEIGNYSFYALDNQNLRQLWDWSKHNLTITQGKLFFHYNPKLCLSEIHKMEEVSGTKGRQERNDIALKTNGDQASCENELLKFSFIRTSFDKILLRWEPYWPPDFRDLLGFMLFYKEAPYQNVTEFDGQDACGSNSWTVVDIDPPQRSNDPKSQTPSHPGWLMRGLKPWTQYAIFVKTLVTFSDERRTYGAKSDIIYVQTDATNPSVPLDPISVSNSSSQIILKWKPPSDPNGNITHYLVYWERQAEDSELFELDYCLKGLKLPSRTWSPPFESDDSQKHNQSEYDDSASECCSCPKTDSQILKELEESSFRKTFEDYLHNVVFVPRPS
Insulin receptor, sequence (P15208 753-1372 limits assumed): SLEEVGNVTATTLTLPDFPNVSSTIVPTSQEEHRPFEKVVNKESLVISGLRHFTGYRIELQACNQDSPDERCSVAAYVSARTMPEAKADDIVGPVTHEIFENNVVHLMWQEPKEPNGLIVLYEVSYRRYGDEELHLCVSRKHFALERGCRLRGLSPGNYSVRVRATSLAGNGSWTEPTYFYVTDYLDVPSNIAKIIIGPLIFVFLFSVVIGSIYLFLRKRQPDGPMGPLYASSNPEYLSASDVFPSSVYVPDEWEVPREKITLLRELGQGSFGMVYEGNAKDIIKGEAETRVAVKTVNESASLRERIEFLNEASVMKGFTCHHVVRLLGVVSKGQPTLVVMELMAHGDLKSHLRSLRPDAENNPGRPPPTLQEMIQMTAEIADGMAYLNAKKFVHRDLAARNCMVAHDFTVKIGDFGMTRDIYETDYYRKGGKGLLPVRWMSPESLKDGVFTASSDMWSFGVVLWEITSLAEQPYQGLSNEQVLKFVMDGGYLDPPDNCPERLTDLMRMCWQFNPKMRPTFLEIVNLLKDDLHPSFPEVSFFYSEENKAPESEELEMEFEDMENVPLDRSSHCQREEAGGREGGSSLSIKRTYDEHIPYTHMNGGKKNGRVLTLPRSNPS

The target of this assay is Insulin receptor (Mus musculus, UniProt P15208). Nature of the assay: Activation of insulin receptor tyrosine kinase in mouse 3T3-L1 cells assessed as increase in 2-deoxy-D-[14C]glucose transport in presence of insulin. In kind it is cell-based. The method, boiled down:
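Differentiated, 16 h serum-starved 3T3-L1 adipocytes were exposed to compound plus 5.6 nM insulin (submaximal) for 30 min at 37 °C. They were then pulsed 30 min with 0.5 µCi/mL 2-deoxy-D-[14C]glucose and lysate counts were read. Four concentrations were tested in triplicate. EC50 came from nonlinear regression of untransformed data, given as mean ± SEM when n ≥ 3.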
Regarding `O=C(Nc1ccc2c(O)cc(S(=O)(=O)Nc3ccc(Cl)c(C(=O)O)c3)cc2c1)Nc1ccc2c(O)cc(S(=O)(=O)Nc3ccc(Cl)c(C(=O)O)c3)cc2c1`, the EC50 worked out at 18 µM.
As for `O=C(Nc1ccc2c(O)cc(S(=O)(=O)Nc3ccc(C(=O)O)cc3)cc2c1)Nc1ccc2c(O)cc(S(=O)(=O)Nc3ccc(C(=O)O)cc3)cc2c1`, the figure is 103 µM; as for `O=C(Nc1ccc2c(O)cc(S(=O)(=O)Nc3cccc(C(F)(F)F)c3)cc2c1)Nc1ccc2c(O)cc(S(=O)(=O)Nc3cccc(C(F)(F)F)c3)cc2c1`, more than 200 µM.
As for `O=C(Nc1ccc2ccc(S(=O)(=O)Nc3cccc(C(=O)O)c3)cc2c1)Nc1ccc2ccc(S(=O)(=O)Nc3cccc(C(=O)O)c3)cc2c1`, the figure is 24 µM; as for `O=C(Nc1ccc2ccc(S(=O)(=O)Nc3cccc(O)c3)cc2c1)Nc1ccc2ccc(S(=O)(=O)Nc3cccc(O)c3)cc2c1`, more than 200 µM.
On to `O=C(Nc1ccc2c(O)cc(S(=O)(=O)Nc3cccc(C(=O)O)c3Cl)cc2c1)Nc1ccc2c(O)cc(S(=O)(=O)Nc3cccc(C(=O)O)c3Cl)cc2c1`, for which the EC50 came out at 121 µM.
Take `N#Cc1cccc(NS(=O)(=O)c2ccc3ccc(NC(=O)Nc4ccc5ccc(S(=O)(=O)Nc6cccc(C#N)c6)cc5c4)cc3c2)c1`: the EC50 is more than 200 µM.
As for `O=C(Nc1ccc2ccc(S(=O)(=O)Nc3ccccc3)cc2c1)Nc1ccc2ccc(S(=O)(=O)Nc3ccccc3)cc2c1`, the figure is more than 200 µM.
As for `O=C(Nc1ccc2c(O)cc(S(=O)(=O)Nc3cccc(C(=O)O)c3)cc2c1)Nc1ccc2c(O)cc(S(=O)(=O)Nc3cccc(C(=O)O)c3)cc2c1`, the figure is 43 µM; as for `O=C(Nc1ccc2ccc(S(=O)(=O)Nc3ccc([N+](=O)[O-])c(C(=O)O)c3)cc2c1)Nc1ccc2ccc(S(=O)(=O)Nc3ccc([N+](=O)[O-])c(C(=O)O)c3)cc2c1`, 40 µM.
As for `O=C(Nc1ccc2c(O)cc(S(=O)(=O)Nc3ccc(O)c(C(=O)O)c3)cc2c1)Nc1ccc2c(O)cc(S(=O)(=O)Nc3ccc(O)c(C(=O)O)c3)cc2c1`, the figure is 43 µM.
With `O=C(O)c1cc(NS(=O)(=O)c2ccc3ccc(NC(=S)Nc4ccc5ccc(S(=O)(=O)Nc6ccc(Cl)c(C(=O)O)c6)cc5c4)cc3c2)ccc1Cl`, the EC50 came to 162 µM.
As for `O=C(Nc1ccc2ccc(S(=O)(=O)O)cc2c1)Nc1ccc2ccc(S(=O)(=O)Nc3ccc(O)c(C(=O)O)c3)cc2c1`, the figure is more than 200 µM; as for `O=C(Nc1ccc2ccc(S(=O)(=O)O)cc2c1)Nc1ccc2ccc(S(=O)(=O)Nc3ccc(Cl)c(S(=O)(=O)O)c3)cc2c1`, more than 200 µM; as for `O=C(Nc1ccc2ccc(S(=O)(=O)Nc3ccc(C(=O)O)cc3)cc2c1)Nc1ccc2ccc(S(=O)(=O)Nc3ccc(C(=O)O)cc3)cc2c1`, 183 µM.
As for `O=C(Nc1ccc2ccc(C(=O)Nc3cccc(S(=O)(=O)O)c3)cc2c1)Nc1ccc2ccc(C(=O)Nc3cccc(S(=O)(=O)O)c3)cc2c1`, the figure is more than 200 µM; as for `O=C(Nc1ccc2ccc(S(=O)(=O)Nc3cccc(-c4nn[nH]n4)c3)cc2c1)Nc1ccc2ccc(S(=O)(=O)Nc3cccc(-c4nn[nH]n4)c3)cc2c1`, 54 µM; as for `O=C(O)Cc1cccc(NS(=O)(=O)c2cc(O)c3ccc(NC(=O)Nc4ccc5c(O)cc(S(=O)(=O)Nc6cccc(CC(=O)O)c6)cc5c4)cc3c2)c1`, more than 200 µM.
`O=C(O)c1cc(NS(=O)(=O)c2ccc3ccc(N4CCN(c5ccc6ccc(S(=O)(=O)Nc7ccc(Cl)c(C(=O)O)c7)cc6c5)C4=O)cc3c2)ccc1Cl`: the EC50 stood at 56 µM.
For the compound `NC(=Nc1ccc2ccc(S(=O)(=O)Nc3ccc(Cl)c(C(=O)O)c3)cc2c1)Nc1ccc2ccc(S(=O)(=O)Nc3ccc(Cl)c(C(=O)O)c3)cc2c1`, the EC50 was 179 µM.
As for `O=C(Nc1ccc2c(O)cc(S(=O)(=O)Nc3cccc(CO)c3)cc2c1)Nc1ccc2c(O)cc(S(=O)(=O)Nc3cccc(CO)c3)cc2c1`, the figure is more than 200 µM; as for `O=C(Nc1ccc2ccc(S(=O)(=O)Nc3ccc(Cl)c(C(=O)O)c3)cc2c1)Nc1ccc2ccc(S(=O)(=O)Nc3ccc(Cl)c(C(=O)O)c3)cc2c1`, 16 µM.
As for `NS(=O)(=O)c1cccc(NS(=O)(=O)c2ccc3ccc(NC(=O)Nc4ccc5ccc(S(=O)(=O)Nc6cccc(S(N)(=O)=O)c6)cc5c4)cc3c2)c1`, the EC50 was more than 200 µM.
As for `O=C(Nc1ccc2c(O)cc(S(=O)(=O)Nc3cccc(-c4nn[nH]n4)c3)cc2c1)Nc1ccc2c(O)cc(S(=O)(=O)Nc3cccc(-c4nn[nH]n4)c3)cc2c1`, the figure is 73 µM; as for `CNC(=Nc1ccc2ccc(S(=O)(=O)Nc3ccc(Cl)c(C(=O)O)c3)cc2c1)Nc1ccc2ccc(S(=O)(=O)Nc3ccc(Cl)c(C(=O)O)c3)cc2c1`, more than 200 µM.
As for `O=C(Nc1ccc2ccc(S(=O)(=O)Nc3ccccc3C(=O)O)cc2c1)Nc1ccc2ccc(S(=O)(=O)Nc3ccccc3C(=O)O)cc2c1`, the figure is 41 µM; as for `O=C(Nc1ccc2ccc(S(=O)(=O)Nc3cccc([N+](=O)[O-])c3)cc2c1)Nc1ccc2ccc(S(=O)(=O)Nc3cccc([N+](=O)[O-])c3)cc2c1`, more than 200 µM.
For the compound `O=C(Nc1ccc2ccc(S(=O)(=O)Nc3cccc(S(=O)(=O)O)c3)cc2c1)Nc1ccc2ccc(S(=O)(=O)Nc3cccc(S(=O)(=O)O)c3)cc2c1`, the EC50 was found to be 22 µM.
As for `N#CN=C(Nc1ccc2ccc(S(=O)(=O)Nc3ccc(Cl)c(C(=O)O)c3)cc2c1)Nc1ccc2ccc(S(=O)(=O)Nc3ccc(Cl)c(C(=O)O)c3)cc2c1`, the figure is more than 200 µM; as for `CN(C(=O)N(C)c1ccc2ccc(S(=O)(=O)Nc3ccc(Cl)c(C(=O)O)c3)cc2c1)c1ccc2ccc(S(=O)(=O)Nc3ccc(Cl)c(C(=O)O)c3)cc2c1`, more than 200 µM; as for `CN(c1cccc(S(=O)(=O)O)c1)S(=O)(=O)c1ccc2ccc(NC(=O)Nc3ccc4ccc(S(=O)(=O)N(C)c5cccc(S(=O)(=O)O)c5)cc4c3)cc2c1`, 91 µM.
For `O=C(Nc1ccc2ccc(S(=O)(=O)Nc3ccc(Cl)c(S(=O)(=O)O)c3)cc2c1)Nc1ccc2ccc(S(=O)(=O)Nc3ccc(Cl)c(S(=O)(=O)O)c3)cc2c1`, the EC50 amounted to 6 µM.
As for `O=C(O)c1cc(NS(=O)(=O)c2ccc3ccc(NCCNc4ccc5ccc(S(=O)(=O)Nc6ccc(Cl)c(C(=O)O)c6)cc5c4)cc3c2)ccc1Cl`, the figure is more than 200 µM.
As for `CC(=O)N(CCN(C(C)=O)c1ccc2ccc(S(=O)(=O)Nc3ccc(Cl)c(C(=O)O)c3)cc2c1)c1ccc2ccc(S(=O)(=O)Nc3ccc(Cl)c(C(=O)O)c3)cc2c1`, the figure is more than 200 µM.
Turning to `O=C(Nc1ccc2c(O)cc(S(=O)(=O)Nc3ccccc3C(=O)O)cc2c1)Nc1ccc2c(O)cc(S(=O)(=O)Nc3ccccc3C(=O)O)cc2c1`, the EC50 was determined as 93 µM.
As for `O=C(Nc1ccc2ccc(S(=O)(=O)Nc3cccc(C(=O)O)c3O)cc2c1)Nc1ccc2ccc(S(=O)(=O)Nc3cccc(C(=O)O)c3O)cc2c1`, the EC50 was 150 µM.
As for `O=C(Nc1ccc2ccc(C(=O)Nc3cccc(C(=O)O)c3)cc2c1)Nc1ccc2ccc(C(=O)Nc3cccc(C(=O)O)c3)cc2c1`, the figure is more than 200 µM; as for `O=C(Nc1ccc2ccc(S(=O)(=O)Nc3ccc(O)c(C(=O)O)c3)cc2c1)Nc1ccc2ccc(S(=O)(=O)Nc3ccc(O)c(C(=O)O)c3)cc2c1`, 9 µM.
As for `O=C(Nc1ccc2ccc(S(=O)(=O)Nc3ccc(S(=O)(=O)O)cc3)cc2c1)Nc1ccc2ccc(S(=O)(=O)Nc3ccc(S(=O)(=O)O)cc3)cc2c1`, the figure is 94 µM.

The term EC50 denotes the midpoint of the concentration-response curve.
